Source: ChEMBL document CHEMBL3044705, “Synthesis and insecticidal activity of an oxabicyclolactone and novel pyrethroids” (2012)

How the values were obtained:
Format in all cases: functional
Periplaneta americana [1] = test: Insecticidal activity against second-instar nymph Periplaneta americana (American cockroach) assessed as mortality at 5 ug applied on thoracic tergite at 25 +/- 0.5 degC and 75 +/- 5 % RH with food for 12 hr
Outline: (§1)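 Topical contact assay. Dose was expressed per mg of insect body weight: 5 μg/mg for P. americana, 10 µg/mg for A. monuste orseis, and 50 μg/mg for A. obtectus and S. zeamais. The acetone control received solvent only. Insects were held in Petri dishes in an incubator with a 12 h photoperiod. Dead and motionless insects were both counted as dead. Mean percent mortality was compared by Tukey test at the 0.05 level.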

Sitophilus zeamais [2] = test: Insecticidal activity against Sitophilus zeamais assessed as mortality at 50 ug applied on thoracic tergite at 25 +/- 0.5 degC and 75 +/- 5 % RH without food for 24 hr; outline: as §1
Acanthoscelides obtectus [3] = test: Insecticidal activity against Acanthoscelides obtectus assessed as mortality at 50 ug applied on thoracic tergite at 25 +/- 0.5 degC and 75 +/- 5 % RH without food for 24 hr; outline: as §1
Sitophilus zeamais [4] = test: Insecticidal activity against Sitophilus zeamais assessed as mortality at 50 ug applied on thoracic tergite at 25 +/- 0.5 degC and 75 +/- 5 % RH without food for 12 hr; outline: as §1
Ascia monuste [5] = test: Insecticidal activity against Ascia monuste orseis assessed as mortality at 10 ug applied on thoracic tergite at 25 +/- 0.5 degC and 75 +/- 5 % RH with food for 24 hr; outline: as §1
Ascia monuste [6] = test: Insecticidal activity against Ascia monuste orseis assessed as mortality at 10 ug applied on thoracic tergite at 25 +/- 0.5 degC and 75 +/- 5 % RH with food for 12 hr; outline: as §1
Acanthoscelides obtectus [7] = test: Insecticidal activity against Acanthoscelides obtectus assessed as mortality at 50 ug applied on thoracic tergite at 25 +/- 0.5 degC and 75 +/- 5 % RH without food for 12 hr; outline: as §1
Periplaneta americana [8] = test: Insecticidal activity against second-instar nymph Periplaneta americana (American cockroach) assessed as mortality at 5 ug applied on thoracic tergite at 25 +/- 0.5 degC and 75 +/- 5 % RH with food for 24 hr; outline: as §1

Structure (SMILES)	mortality (Periplaneta americana [1]) [%]	mortality (Sitophilus zeamais [2]) [%]	mortality (Acanthoscelides obtectus [3]) [%]	mortality (Sitophilus zeamais [4]) [%]	mortality (Ascia monuste [5]) [%]	mortality (Ascia monuste [6]) [%]	mortality (Acanthoscelides obtectus [7]) [%]	mortality (Periplaneta americana [8]) [%]
CCOc1ccc(C=C[C@H]2[C@H](C(=O)OC)C2(C)C)cc1	75	100	97.5	97.5	92.5	75	97.5	
COC(=O)[C@H]1[C@H](C=Cc2c(F)c(F)c(F)c(F)c2F)C1(C)C	100	100	100	97.5	100	100	100	100
COC(=O)[C@H]1[C@H](C=Cc2cccc(OC)c2)C1(C)C	92	97.5	92.5	92.5	95	75	82.5	
COC(=O)[C@H]1[C@H](C=Cc2ccccc2OC)C1(C)C	100	95	95	95	95	62.5	87.5	100
COC(=O)[C@@H]1[C@@H](C=O)C1(C)C	67	45	97.5	42.5	67.5	50	90	71
COC(=O)[C@H]1[C@H](C=O)C1(C)C	79.33	47.5	100	45	47.5	27.5	100	96
CC1(C)C2COC(=O)C21 (stereo not given)	100	90	100	85	100	100	100	100
COC(=O)[C@H]1[C@H](C=Cc2ccccc2Cl)C1(C)C (mixture of isomers)	67	90	97.5	82.5	100	100	97.5	67
CC1(C)C(C=C(Cl)Cl)C1C(=O)OCc1cccc(Oc2ccccc2)c1 (stereo not given) [PERMETHRIN]	87.5	90	100	85.5	100	100	100	97.5
